Each structure is given as a SMILES string. Unmarked numbers belong to inactive results.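 The calls were made as follows: active = curve reaches 10% of the strong reference activator's caspase signal at or below the top valid tested dose; inactive = signal moves in the opposite direction, or the rest.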

The test can be described thus: caspase activation in unprimed MEWO cells, dose response, counter-screen for A1 inhibitor project, cell-based, luminescence, dry powder, set 2 (AID 504354). Conditions: caspase-Glo luminescence, 3 h, stronger effect = higher value; at 35 µM unless noted. In outline: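 Material – unprimed MEWO cell line expressing A1 · Quantity – 2500 cells per well · Medium – RPMI-1640 growth medium with 10% FBS · Doses – compound delivered into wells by pin transfer · Times – 3 h 37 °C compound exposure, 1 h room-temperature reagent incubation · Measured by – CaspaseGlo luminescence · Evaluation – caspase activity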
A general note: The purpose of a counterscreen is to sort out artefacts and off-target activity.
Take `CN1C(=O)C(C)(C)N(Cc2ccccc2)c2ccccc21`: the caspase activation was 0.935% [at 2.1 µM].

As for `Cc1ccc(Sc2c([N+](=O)[O-])cnc3ccccc23)cc1`, the caspase activation was 6.63% [at 16 µM].

On to `Cc1ccc(Sc2c([N+](=O)[O-])c(=O)n(C)c3ccccc23)cc1`, for which the caspase activation is 2.38%.

In the case of `O=c1oc2ccccc2c(Cl)c1[N+](=O)[O-]`, the caspase activation is -4.52% [at 16 µM].

In the case of `O=[N+]([O-])c1cnc2ccccc2c1Sc1ccccc1`, the caspase activation is 5.29% [at 16 µM].

In the case of `Cn1c(=O)c([N+](=O)[O-])c(Oc2ccccc2)c2ccccc21`, the caspase activation is 2.97% [at 0.135 µM].

Turning to `Cc1ccc(Sc2cc(=O)n(C)c3ccccc23)cc1`, the caspase activation was -6.38%.

Regarding `O=c1oc2ccccc2c(N2CCCCC2)c1[N+](=O)[O-]`, the caspase activation was -1.32% [at 16 µM].

On to `Cn1c(=O)c([N+](=O)[O-])c(Nc2ccc(Cl)cc2)c2ccccc21`, for which the caspase activation is 1.87% [at 1 µM].

As for `O=C(Oc1cccc(/C=N/Nc2nc(Nc3ccccc3)nc(N3CCOCC3)n2)c1)c1ccco1`, the caspase activation was 2.6% [at 16 µM].

Regarding `Cn1c(=O)c([N+](=O)[O-])c(Cl)c2ccccc21`, the caspase activation is 4.66% [at 8 µM].

Take `Cc1ccc(Sc2c([N+](=O)[O-])c(=O)oc3ccccc23)cc1`: the caspase activation is -4.32%.

Turning to `CCSc1c([N+](=O)[O-])c(=O)oc2ccccc12`, the caspase activation is -0.935% [at 0.26 µM].

With `Cc1ccc(Nc2c([N+](=O)[O-])c(=O)oc3ccccc23)cc1`, the caspase activation is 1.87% [at 2.1 µM].

(Values after PubChem BioAssay AID504354 (Broad Institute, 2011).)
